Reference: ChEMBL document CHEMBL1151987, “Glionitrin A, an antibiotic-antitumor metabolite derived from competitive interaction between abandoned mine microbes” (J Nat Prod, 2009)
In brackets after ≈: the same amount, converted by molar mass.

Legend:
Staphylococcus aureus [1] = assay: Antibacterial activity against methicillin-resistant Staphylococcus aureus ATCC 43300; assay type: functional
Proteus vulgaris = assay: Antibacterial activity against Proteus vulgaris ATCC 3851; assay type: functional
Micrococcus luteus = assay: Antibacterial activity against Micrococcus luteus IFC 12708; assay type: functional
Bacillus subtilis = assay: Antibacterial activity against Bacillus subtilis ATCC 6633; assay type: functional
Staphylococcus aureus [2] = assay: Antibacterial activity against methicillin-resistant Staphylococcus aureus ATCC 700788; assay type: functional
Staphylococcus aureus [3] = assay: Antibacterial activity against methicillin-resistant Staphylococcus aureus ATCC 700787; assay type: functional
[4] = tested on: Salmonella enterica subsp. enterica; assay: Antibacterial activity against Salmonella Typhimurium ATCC 14028; assay type: functional, Salmonella enterica subsp. enterica serovar Typhimurium
A549 = assay: Cytotoxicity against human A549 cells; assay type: functional, cell-based
Procedure, shortened: (§1)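 Cell proliferation inhibition measured by MTT assay; the value is reported as IC50 in µM.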

HCT-116 = assay: Cytotoxicity against human HCT116 cells; assay type: functional, cell-based; procedure, shortened: as §1
Trichophyton rubrum = assay: Antifungal activity against Trichophyton rubrum IFO 9185; assay type: functional
MCF7 = assay: Cytotoxicity against human MCF7 cells; assay type: functional, cell-based; procedure, shortened: as §1
DU-145 = assay: Cytotoxicity against human DU145 cells; assay type: functional, cell-based; procedure, shortened: as §1
Aspergillus fumigatus = assay: Antifungal activity against Aspergillus fumigatus HIC 6094; assay type: functional
HepG2 = assay: Cytotoxicity against human HepG2 cells; assay type: functional, cell-based; procedure, shortened: as §1
AGS = assay: Cytotoxicity against human AGS cells; assay type: functional, cell-based; procedure, shortened: as §1

Row | SMILES | MIC (Staphylococcus aureus [1]) | MIC (Proteus vulgaris) | MIC (Micrococcus luteus) | MIC (Bacillus subtilis) | MIC (Staphylococcus aureus [2]) | MIC (Staphylococcus aureus [3]) | MIC [4] | IC50 (A549) | IC50 (HCT-116) | MIC (Trichophyton rubrum) | IC50 (MCF7) | IC50 (DU-145) | MIC (Aspergillus fumigatus) | IC50 (HepG2) | IC50 (AGS)
1 | CC1(C)S[C@@H]2[C@H](NC(=O)[C@H](N)c3ccccc3)C(=O)N2[C@H]1C(=O)O [AMPICILLIN] | 12.5 µg/mL (≈ 35.8 µM) | 1.56 µg/mL (≈ 4.46 µM) | 0.78 µg/mL (≈ 2.23 µM) | 3.13 µg/mL (≈ 8.96 µM) | 25 µg/mL (≈ 71.5 µM) | 12.5 µg/mL (≈ 35.8 µM) | 12.5 µg/mL (≈ 35.8 µM) |  |  |  |  |  |  |  | 
2 | CN1C(=O)[C@@]23Cc4ccc([N+](=O)[O-])cc4N2C(=O)[C@@]1(CO)SS3 [GLIONITRIN A] | 0.78 µg/mL (≈ 2.21 µM) | 3.13 µg/mL (≈ 8.86 µM) | 0.78 µg/mL (≈ 2.21 µM) | 6.25 µg/mL (≈ 17.7 µM) | 0.78 µg/mL (≈ 2.21 µM) | 0.78 µg/mL (≈ 2.21 µM) | 3.13 µg/mL (≈ 8.86 µM) | 550 nM | 820 nM | 12.5 µg/mL (≈ 35.4 µM) | 2000 nM | 240 nM | 12.5 µg/mL (≈ 35.4 µM) | 2300 nM | 450 nM
3 | C[C@@H]1[C@H](O)[C@@H](C)/C=C/C=C/C=C/C=C/C=C/C=C/C=C/[C@H](O[C@@H]2O[C@H](C)[C@@H](O)[C@H](N)[C@@H]2O)C[C@@H]2O[C@](O)(C[C@@H](O)C[C@@H](O)[C@H](O)CC[C@@H](O)C[C@@H](O)CC(=O)O[C@H]1C)C[C@H](O)[C@H]2C(=O)O [AMPHOTERICIN B] |  |  |  |  |  |  |  |  |  | 1.56 µg/mL (≈ 1.69 µM) |  |  |  |  | 
